Here are results for two molecules from ChEMBL document CHEMBL1781999, “Lead optimization of aryl and aralkyl amine-based triazolopyrimidine inhibitors of Plasmodium falciparum dihydroorotate dehydrogenase with antimalarial activity in mice” (J Med Chem, 2011).

SMILES strings stand for the structures. Active and inactive are the calls of the source. The rule behind the calls is not given here.

Data set [1] concerns Rattus norvegicus. Put plainly: Terminal elimination half life in Sprague-Dawley rat at 5.1 mg/kg, iv by LC-MS analysis. The conditions noted are these: in vivo. It is filed as ADME, organism-based. On the set-up: dose 5.1 mg/kg, route intravenous. The method, boiled down: (§1)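 Overnight-fasted male Sprague Dawley rats (n=2 per dose). IV dosing was a 10 min jugular infusion in a solution vehicle of DMSO and acid with Captisol or Tween/glucose, depending on compound; oral dosing was by gavage as a suspension.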

The subject of data set [2] is Rattus norvegicus. Put plainly: Oral bioavailability in Sprague-Dawley rat at 20.1 mg/kg by LC-MS analysis. The format is ADME, organism-based. The conditions noted are these: in vivo. The method, boiled down:
(§2)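 Overnight-fasted male Sprague Dawley rats, dosed orally by gavage as an aqueous suspension, n=2. Arterial blood taken via carotid cannula up to 24 h; plasma measured by LC-MS. %F = mean dose-normalized oral AUC0-24h versus IV AUC0-24h at the higher IV dose (5 mg/kg or 3 mg/kg, depending on compound); treated as an estimate.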

In data set [3] the test system is Plasmodium berghei ANKA. Put plainly: Antimalarial activity against Plasmodium berghei ANKA NK65 infected in Swiss Webster mouse assessed as complete reduction of parasitemia level at 100 mg/kg, po qd administered for 4 days measured 24 hrs after last dose by light microscopic analysis. The format is functional, organism-based. On the set-up: dose 100 mg/kg. The method, boiled down:
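Female Swiss Webster mice, 8-10 weeks old (20-22 g), infected intraperitoneally with 2 × 10^7 P. berghei NK65 ANKA-infected erythrocytes. Oral doses in CMC vehicle (200 μL), first given 3 h post-infection, then at 24, 48 and 72 h. Parasitemia followed daily from 24 h by light microscopy at 1000× oil immersion, counting ≥10 fields of >100 erythrocytes. Mice losing ≥20% body weight were euthanized.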

Data set [4] has as its system Rattus norvegicus. Briefly: Volume of distribution at steady state in Sprague-Dawley rat at 1 mg/kg, iv by LC-MS analysis. Particulars: in vivo. The format is ADME, organism-based. On the set-up: dose 1 mg/kg, route intravenous. The method, boiled down:
as §1

The subject of data set [5] is Rattus norvegicus. Put plainly: Terminal elimination half life in Sprague-Dawley rat at 1 mg/kg, iv by LC-MS analysis. It is filed as ADME, organism-based. Particulars: in vivo. The arrangement: dose 1 mg/kg, route intravenous. The method in brief: as §1
Data set [6] relates to Rattus norvegicus. Briefly: Cmax in Sprague-Dawley rat at 20.1 mg/kg, po by LC-MS analysis. The conditions noted are these: in vivo. The format is ADME, organism-based. On the set-up: dose 20.1 mg/kg, route oral. The method in brief: (§3)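 Overnight-fasted male Sprague Dawley rats (n=2 per compound) gavaged with an aqueous suspension (DMSO, cellulose, benzyl alcohol, Tween 80 in water); food returned 4 h post-dose. Arterial blood via carotid cannula up to 24 h into heparinized tubes with stabilization cocktail. Plasma acetonitrile-precipitated, LC-MS against blank-plasma standards. AUC by non-compartmental analysis; Cmax read from profiles.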

The subject of data set [7] is Rattus norvegicus. Put plainly: Terminal elimination half life in Sprague-Dawley rat at 20.1 mg/kg, po by LC-MS analysis. On the set-up: dose 20.1 mg/kg, route oral. The conditions noted are these: in vivo. The format is ADME, organism-based. The method, boiled down: as §1
Data set [8] deals with Plasmodium berghei ANKA. Briefly: Antimalarial activity against Plasmodium berghei ANKA NK65 infected in Swiss Webster mouse assessed as complete reduction of parasitemia level at 50 mg/kg, po bid administered for 4 days measured 24 hrs after last dose by light microscopic analysis. The format is functional, organism-based. On the set-up: dose 50 mg/kg.
The test system of data set [9] is Rattus norvegicus. Briefly: Volume of distribution at steady state in Sprague-Dawley rat at 5.1 mg/kg, iv by LC-MS analysis. The conditions noted are these: in vivo. The arrangement: dose 5.1 mg/kg, route intravenous. The format is ADME, organism-based. The method in brief:
as §1

Data set [10] in a line: Antimalarial activity against Plasmodium berghei ANKA NK65 infected in po dosed Swiss Webster mouse assessed as reduction of parasitemia level administered qd for 4 days measured 24 hrs after last dose by light microscopic analysis. It is filed as functional.
Data set [11] relates to Rattus norvegicus. Briefly: AUC (0 to infinity) in Sprague-Dawley rat at 20.1 mg/kg, po by LC-MS analysis. The format is ADME, organism-based, Plasma. On the set-up: time infinity, dose 20.1 mg/kg, route oral. Particulars: in vivo. The method, boiled down: as §3
Data set [12] can be described thus: AUC (0 to infinity) in Sprague-Dawley rat at 18.6 mg/kg, po by LC-MS analysis. The conditions noted are these: plasma. It is filed as ADME, organism-based. On the set-up: time infinity, dose 18.6 mg/kg, route oral. The method in brief:
as §3

Data set [13] in a line: Cmax in Sprague-Dawley rat at 18.6 mg/kg, po by LC-MS analysis. It is filed as ADME, organism-based. On the set-up: dose 18.6 mg/kg, route oral. The conditions noted are these: in vivo. The method, boiled down: as §3
The test system of data set [14] is Plasmodium berghei ANKA. Put plainly: Antimalarial activity against Plasmodium berghei ANKA NK65 infected in Swiss Webster mouse assessed as complete cure of animal at 100 mg/kg, po bid measured on day 9 by light microscopic analysis. On the set-up: dose 100 mg/kg. The format is functional, organism-based.
Data set [15] can be described thus: Oral bioavailability in Sprague-Dawley rat at 18.6 mg/kg by LC-MS analysis. It is filed as ADME, organism-based. The conditions noted are these: in vivo. The method, boiled down:
as §2

In data set [16] the test system is Rattus norvegicus. Put plainly: Volume of distribution at steady state in Sprague-Dawley rat at 2.9 mg/kg, iv by LC-MS analysis. The conditions noted are these: in vivo. On the set-up: dose 2.9 mg/kg, route intravenous. It is filed as ADME, organism-based. The method, boiled down:
as §1

Data set [17] can be described thus: Terminal elimination half life in Sprague-Dawley rat at 18.6 mg/kg, po by LC-MS analysis. The conditions noted are these: in vivo, read-out: beta t1/2 (converted). The format is ADME, organism-based. On the set-up: dose 18.6 mg/kg, route oral. The method, boiled down: as §1
Data set [18] concerns Rattus norvegicus. Put plainly: Volume of distribution at steady state in Sprague-Dawley rat at 0.9 mg/kg, iv by LC-MS analysis. It is filed as ADME, organism-based. On the set-up: dose 0.9 mg/kg, route intravenous. The conditions noted are these: in vivo. The method, boiled down:
as §1

Data set [19] concerns Rattus norvegicus. Put plainly: Terminal elimination half life in Sprague-Dawley rat at 0.9 mg/kg, iv by LC-MS analysis. The format is ADME, organism-based. On the set-up: dose 0.9 mg/kg, route intravenous. Particulars: in vivo. The method in brief:
as §1

Data set [20] concerns Rattus norvegicus. Briefly: Terminal elimination half life in Sprague-Dawley rat at 2.9 mg/kg, iv by LC-MS analysis. Particulars: in vivo. The format is ADME, organism-based. The arrangement: dose 2.9 mg/kg, route intravenous. The method in brief: as §1

Regarding `Cc1cc(Nc2ccc(S(F)(F)(F)(F)F)cc2)n2ncnc2n1`, the “beta t1/2” value in [1] amounted to 14.5 h; in [5], 11.4 h; in [7] it was 33 h. This molecule came in with a F in data set [2] of over 100%. Also, the result in data set [3] and in data set [8] was inactive. Further, the figures for the Vdss in data set [4] and in [9] were 1.4 L/kg and 1.5 L/kg, respectively. Besides, the Cmax in [6] was 31 µM. Moreover, the ED50 in data set [10] is 17 mg/kg. Also, the AUC in data set [11] turned out to be 101693 µM·min.
`Cc1cc(Nc2cc(F)c(C(F)(F)F)c(F)c2)n2ncnc2n1` had an AUC(0-inf) in [12] of 1250 µM·h. Moreover, in data set [13], the Cmax was found to be 34.3 µM. Besides, the outcome in data set [14] was inactive. Besides, the bioavailability in [15] is over 100%. Further, the Vdss in data set [16] was found to be 0.5 L/kg; in data set [18], 0.4 L/kg. Moreover, the half-life in data set [17] is 17.6 h. Moreover, the “beta t1/2” value in data set [19] amounted to 1.6 h; in data set [20] it was 4.5 h.
